# Apaf-1 inh: blocks human Apaf-1 apoptosome activity. O14727. reconstituted apoptosome caspase-3 activity, DEVD-Rh110 fluorescence. inhibition, % at 20 µM. hit rate 0.71% among 330,000. AID 489030; active = inhibition of at least 40% at 20 µM
#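 detection = Rh110 fluorescence intensity | test system = biochemical Apaf-1 apoptosome reconstitution | also added = cytochrome c and DEVD-Rh110 substrate | schedule = 30 min plus 50 min, RT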
# UBC13 polyUb: human UBC13 polyubiquitination inhibition; P61088; UBC13 polyubiquitin chain formation, TR-FRET; inhibition, % at 20 µM; hit rate 0.47% among 330,000; AID 485273; in the data active = inhibition above about 45%, passing the limit was not always enough
# SENP8 block-1: inhibitors of human SENP8 protease | purified SENP8, Z-RLRGG-aminoluciferin cleavage, luminescence | inhibition, % at 10 µM | Q96LD8 | hit rate 1.2% among 330,000; in the data active = inhibition above about 50%
# SENP8 block-2: inhibitors of human SENP8 protease | AID 602440 | hit rate 0.64% among 360,000 | inhibition, % at 20 µM | recombinant SENP8, Nedd8 substrate fluorescence | Q96LD8; in the data active = inhibition mostly above about 40%, no sharp cut-off; inactive = mostly below about 27%
# SENP7 inh: SENP7 protease inhibition; Q9BQF6; recombinant SENP7, Z-RLRGG-aminoluciferin luminescence, 40 min; inhibition, % at 5 µM; hit rate 1.5% among 330,000;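 active = inhibition above about 50% at the single test dose, limit read from the data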
# SENP6 block: blocks the human protease SENP6; inhibition, % at 10 µM; hit rate 1.8% among 330,000; Recombinant SENP6 catalytic domain, aminoluciferin luminescence;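 active = inhibition above about 50% at the single tested dose, limit read from the data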
# Target sequence (Q9GZR1 628-1112 limits assumed): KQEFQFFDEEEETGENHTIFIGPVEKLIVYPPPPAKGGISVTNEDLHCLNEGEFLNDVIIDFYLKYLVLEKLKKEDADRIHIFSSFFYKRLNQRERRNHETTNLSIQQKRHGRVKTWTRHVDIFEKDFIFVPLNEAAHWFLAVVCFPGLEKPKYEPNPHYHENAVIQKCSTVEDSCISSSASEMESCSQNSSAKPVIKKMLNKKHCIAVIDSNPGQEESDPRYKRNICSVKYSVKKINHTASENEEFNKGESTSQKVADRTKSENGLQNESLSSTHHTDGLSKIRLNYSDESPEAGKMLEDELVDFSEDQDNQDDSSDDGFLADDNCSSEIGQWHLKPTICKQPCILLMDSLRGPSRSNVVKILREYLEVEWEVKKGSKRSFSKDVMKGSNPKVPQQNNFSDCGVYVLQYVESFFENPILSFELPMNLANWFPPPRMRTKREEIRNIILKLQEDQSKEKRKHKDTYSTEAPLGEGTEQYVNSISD
# Numbers stand for hits; 0 = inactive; - = no result given. Only some compounds are listed: those with a hit (about 3% of all), similar ones and a draw of the others.
SMILES,Apaf-1 inh,UBC13 polyUb,SENP8 block-1,SENP8 block-2,SENP7 inh,SENP6 block
C=CCN1C(=O)/C(=C2\SC(N3CCOCC3)=NC2=O)c2cc(Br)ccc21,0,0,0,41,0,0
CC1C(=O)N(Cc2cccc(F)c2)c2ccccc2N1C(=O)c1ccccc1 (centres undefined),0,0,0,0,0,0
Cc1[nH]n(-c2ccccc2)c(=O)c1C(c1ccc(O)c([N+](=O)[O-])c1)c1c(C)[nH]n(-c2ccccc2)c1=O,87,0,0,80,0,51
O=C1C(=O)c2c(ccc3ccccc23)-c2ccccc21,-,-,-,99,-,-
CCOc1ccccc1CNC(=O)C1CCN(c2nnc(C)c3c(C)n(-c4ccc(C)cc4)nc23)CC1,41,0,0,0,0,0
COc1ccc(NC(=O)c2[nH]c(C)c(C(C)=O)c2C)cc1,0,0,0,0,0,0
CCO/C([O-])=N/c1sn[n+](C)c1C,0,0,0,0,0,0
COc1ccc(C(=O)Nc2ccccc2C(=O)O)cc1NC(=O)C(c1ccccc1)c1ccccc1,0,0,0,0,0,0
COc1c(C)cccc1C(=O)NCCCNC(=O)c1ccc(C)nc1,0,0,0,0,0,0
Cc1ccc(N2C(=O)c3ccccc3NC2(C(=O)O)c2ccccc2)cc1Cl (centres undefined),0,0,0,0,0,0
CC1CCCN(c2ccc(/C=C(\C#N)c3nn(-c4ccccc4)c(N)c3C#N)cc2[N+](=O)[O-])C1 (centres undefined),0,0,0,47.4,0,0
CCOC(=O)C1=C(COC(=O)C2CC(=O)N(c3ccc(CC)cc3)C2)NC(=O)NC1C (centres undefined),0,0,0,0,0,0
Cn1cc(/C=C2\SC(=S)N(NC(=O)c3ccccc3Cl)C2=O)c2ccccc21,-,-,-,44,-,-
CC(C)Oc1ccc(S(=O)(=O)N2CCOCC2)cc1NC(=O)CC1CC2CCC1C2 (centres undefined),-,-,-,0,-,-
CC[n+]1c(/C=C/c2ccc(OC)c(OC)c2)ccc2ccccc21,0,0,0,0,0,0
COc1ccc(N(/N=C2\Sc3ccccc3C2=O)C(C)=O)cc1,-,-,-,52,-,-
Cc1ccc(N/N=C2\CC(=O)c3ccccc32)cc1Cl,76,0,0,-,0,0
CC(=O)CCc1ccc(OCC(O)CNC2CCCc3ccccc32)cc1 (centres undefined),65,0,0,0,0,0
Cn1nc(-c2ccc(Cl)cc2)c2cc(C(=O)NCCCN3CCCC3)sc21,49.2,0,0,0,0,0
CNC(=O)[C@@H]1C[C@H]1[C@@H](NC(=O)OCc1ccccc1)c1ccccc1,0,0,0,0,0,0
Cc1occc1C(=O)N/N=C/c1ccc(OCc2ccccc2)cc1,0,0,80,0,90,90
CC1CCN(c2cc(N3CCC(C)CC3)c([N+](=O)[O-])cc2/C=C(\C#N)c2nn(-c3ccccc3)c(N)c2C#N)CC1,0,0,0,59.7,0,0
CN(C)S(=O)(=O)c1ccc(C(=O)Nc2nnc(SCc3ccccc3)s2)cc1,0,0,0,0,0,0
Cc1nnsc1C(=O)Nc1ccc(Cl)cc1,0,0,0,0,0,0
CCOC(=O)c1[nH]ncc1CN1CCC(Cc2cccc(OC)c2)(C(=O)OCC)CC1,0,0,0,0,0,0
SMILES,Apaf-1 inh,UBC13 polyUb,SENP8 block-1,SENP8 block-2,SENP7 inh,SENP6 block
Nc1cccc2nc3ccccc3cc12,0,0,0,0,0,0
CC(C)[C@H](NC(=O)c1ccccc1F)C(=O)NNC(=O)c1cccs1,0,0,0,0,0,0
COc1cc(CCNC2=CC(=O)c3ncccc3C2=O)ccc1O,-,-,-,97,-,-
Cc1ccccc1-c1nnc(SCc2ccccc2)o1,0,0,0,0,0,0
Cc1ccc2cc(NC(=O)C3(C)CCN3CC(C)C)ccc2n1 (centres undefined),-,-,-,0,-,-
O=C(Nc1ccccc1)c1sc(Cl)nc1-c1ccccc1,0,0,0,0,0,0
COc1ccc(N2CCN(C(=O)c3cccnc3SCc3cccc(Br)c3)CC2)cc1,0,0,0,0,0,0
O=C(Nc1nsc(-c2ccccc2)n1)c1cccs1,0,0,0,0,62.0,63.7
Nc1ncnc2oc(-c3ccco3)c(-c3ccco3)c12,0,61,0,0,0,0
CCOc1ccccc1NC(=O)CS(=O)(=O)c1cn(CC(=O)N2CCOCC2)c2ccccc12,0,0,0,0,0,0
CCN(CC)c1ccc(/C=N/NC(=O)c2ccc(Br)o2)cc1,0,0,0,0,0,70.0

# Screening data as filed in PubChem BioAssay.
